# Assay results taken from ChEMBL document CHEMBL1129405, “In vitro and in vivo evaluation of 6-azido-2',3'-dideoxy-2'-fluoro-beta-D-arabinofuranosylpurine and N6-methyl-2',3'-dideoxy-2'-fluoro-beta-D-arabinofuranosyladenine as prodrugs of the anti-HIV nucleosides 2'-F-ara-ddA and 2'-F-ara-ddI” (J Med Chem, 1996).
# Key:
# [1] = test system: Mus musculus; assay: The ratio of AUC / dose (mM.h/uMol)/kg at 112 mg/kg dose after intravenous administration in mice brain; AUC/Dose (uM); assay type: ADME, organism-based; parameters: dose 112 mg/kg, route intravenous; settings: in vivo
# Outline: (§1)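 Female NIH-Swiss mice (24-28 g), tail-vein injection of 112 mg/kg (437 µmol/kg) in saline (15 mg/mL); three mice per time point, ether anesthesia, exsanguination by heart puncture; serum and brain (homogenized 1:1 g:mL in ice-cold isotonic 0.05 M phosphate, pH 7.4) assayed by HPLC, UV 260 nm. Noncompartmental analysis of mean concentrations; AUC by Lagrange interpolation, extrapolated via terminal slope (last 3-5 points); t1/2 = 0.693/λz; AUC normalized to µmol/kg dose.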
# [2] = test system: Mus musculus; assay: The ratio of AUC / dose (mM.h/umol)/kg at 112 mg/kg dose after intravenous administration in mice serum; assay type: ADME, organism-based; parameters: dose 112 mg/kg, route intravenous; settings: in vivo; outline: as §1
# [3] = test system: Mus musculus; assay: The ratio of AUC / dose (mM.h/uMol)/kg at 112 mg/kg dose after oral administration in mice serum; AUC/Dose (uM); assay type: ADME, organism-based; parameters: dose 112 mg/kg, route oral; settings: in vivo
# [4] = test system: Mus musculus; assay: t1/2 was measured at 55 mg/kg dose by oral administration in mice brain; t1/2 (h); not detected; assay type: ADME, organism-based; parameters: dose 55 mg/kg, route oral; settings: in vivo
# [5] = (§2) The ratio of AUC /dose(uM); not detected; assay type: ADME
# [6] = The ratio of AUC /dose(uM); assay type: ADME
# [7] = as §2; assay type: ADME; remark: listed apart in the source
# [8] = (§3) The ratio of AUC /dose (uM); assay type: ADME
# [9] = test system: Mus musculus; assay: t1/2 was measured AT 112 mg/kg dose by intravenous administration in mice brain; not detected; settings: in vivo
# [10] = test system: Mus musculus; assay: Pharmacokinetic parameter AUC was measured at 112 mg/kg dose by intravenous administration in mice brain; AUC (mM.h); not detected; assay type: ADME, organism-based; parameters: dose 112 mg/kg, route intravenous; settings: in vivo; outline: as §1
# [11] = test system: Mus musculus; assay: Pharmacokinetic parameter AUC was measured at 55 mg/kg dose by oral in mice brain; AUC (mM.h); not detected; assay type: ADME, organism-based; parameters: dose 55 mg/kg, route oral; settings: in vivo
# [12] = test system: Mus musculus; assay: Pharmacokinetic parameter AUC was measured at 112 mg/kg dose by intravenous administration using FMAddA as substrate in mice brain; AUC 0-r (mM.h); not detected; assay type: ADME, organism-based; parameters: dose 112 mg/kg, route intravenous; settings: in vivo; outline: as §1
# [13] = as §3; assay type: ADME; remark: listed apart in the source
# [14] = test system: Mus musculus; assay: The ratio of AUC / dose (mM.h/uMol)/kg at 112 mg/kg dose after intravenous administration in mice serum; AUC/Dose (uM); assay type: ADME, organism-based; parameters: dose 112 mg/kg, route intravenous; settings: in vivo; outline: as §1
structure (smiles),measurement,setting,value
[N-]=[N+]=Nc1ncnc2c1ncn2C1OC(CO)CC1F (stereo not drawn),Ratio,[1],0.06
same,Ratio,[2],1.01
same,Ratio,[3],0.19
OCC1CC(F)C(n2cnc3c(O)ncnc32)O1 (stereo not drawn),T1/2,[4],Not detected
same,Ratio,[5],Not detected
same,Ratio,[6],0.046
same,Ratio,[7],Not detected
same,Ratio,[8],0.13
same,T1/2,[9],Not detected
same,AUC,[10],Not detected
same,AUC,[11],Not detected
same,AUC,[12],Not detected
same,Ratio,[13],0.48
Nc1ncnc2c1ncn2[C@@H]1O[C@H](CO)C[C@@H]1F [LODENOSINE],Ratio,[1],0.02
same,Ratio,[3],0.005
same,Ratio,[14],0.04
CNc1ncnc2c1ncn2C1OC(CO)CC1F (stereo not drawn),Ratio,[1],0.09
same,Ratio,[14],0.68
